# Laboratory results taken from ChEMBL document CHEMBL1145189, “Synthesis and evaluation of S-acyl-2-thioethyl esters of modified nucleoside 5'-monophosphates as inhibitors of hepatitis C virus RNA replication” (J Med Chem, 2005).
# Key:
# [1] = Inhibitory concentration against hepatitis C virus NS5B-mediated RNA synthesis in HBI10A cells; format: functional, cell-based; settings: Homo sapiens
# [2] = Effective concentration against hepatitis C virus RNA replication in a subgenomic bicistronic replicon in HBI10A cells; format: functional, cell-based; settings: Homo sapiens
# How it was run: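 Stable Huh-7-derived HBI10A hepatoma line carrying a subgenomic bicistronic HCV replicon. Compound incubated with cells for 24 h. Relative replicon RNA then quantified by in situ ribonuclease protection assay.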
# [3] = Cytotoxic concentration of compound in human HBI10A cells infected with hepatitis C virus in MTS assay; format: functional
# How it was run: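 MTS cytotoxicity run on samples parallel to the replicon assay, at the same time (24 h compound exposure). Cells plated at 2.0 × 10⁴/well and compound added next day at 2× in medium. Incubation at 37 °C, 5% CO₂. MTS reagent added for 1 h, then absorbance read at 490 nm.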
SMILES,IC50 [1] [µM],EC50 [2] [µM],CC50 [3] [µM]
Nc1nc2c(ncn2[C@@H]2O[C@H](CO)C[C@H]2O)c(=O)[nH]1,0.6,> 50,
Nc1ccn([C@@H]2O[C@H](CO)C[C@H]2O)c(=O)n1,1.2,25,> 50
Nc1nc(O)c2ccn([C@@H]3O[C@H](CO)C[C@H]3O)c2n1,0.08,> 50,

# Second part, led by results:
IC50 [1] [µM],EC50 [2] [µM],SMILES,CC50 [3] [µM]
,23,CC(C)(C)C(=O)SCCOP(=O)(OCCSC(=O)C(C)(C)C)OC[C@@H]1C[C@@H](O)[C@H](n2cnc3c(O)nc(N)nc32)O1,> 50
,> 50,CO[C@@H]1[C@H](O)[C@@H](COP(=O)(OCCSC(=O)C(C)(C)C)OCCSC(=O)C(C)(C)C)O[C@H]1n1cnc2c(O)nc(N)nc21,> 50
,1.4,CC(C)(C)C(=O)SCCOP(=O)(OCCSC(=O)C(C)(C)C)OC[C@@H]1C[C@@H](O)[C@H](n2ccc(N)nc2=O)O1,> 100
